# Test results reported in ChEMBL document CHEMBL4689842, “EUbOPEN Chemogenomics Library wave 1” (2021).
# “And” between values parts separate entries of the source, which are not always exact repeats. Equal entries are not always repeated.
# System: U2OS
# Assay: Multiplex assay against U2OS
# Format: toxicity, cell-based
# Conditions: human
# In short: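 Live cells were stained at seeding with Hoechst33342, BioTracker Green Microtubule Cytoskeleton Dye, MitoTracker Red and Annexin V Alexa Fluor 680. Following compound addition, they were imaged on a CQ1 microscope at 37°C and 5% CO2 and gated by CellPathfinder machine learning into Hoechst high-intensity objects or normal cells, with normal cells split into healthy, pyknosed or fragmented nuclei and pyknosed cells into mitotic or apoptotic. Tubulin, mitochondrial-mass and membrane-permeability phenotypes are per cents of healthy-nucleus cells.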
# [1] = 12 h, 1 µM, compound concentration 1 uM, replicate 1
# [2] = 12 h, 1 µM, compound concentration 1 uM, replicate 2
# [3] = 12 h, 10 µM, compound concentration 10 uM, replicate 1
# [4] = 12 h, 10 µM, compound concentration 10 uM, replicate 2
# [5] = 24 h, 1 µM, compound concentration 1 uM, replicate 1
# [6] = 24 h, 1 µM, compound concentration 1 uM, replicate 2
# [7] = 24 h, 10 µM, compound concentration 10 uM, replicate 1
# [8] = 24 h, 10 µM, compound concentration 10 uM, replicate 2
# [9] = 48 h, 10 µM, compound concentration 10 uM, replicate 1
# [10] = 48 h, 10 µM, compound concentration 10 uM, replicate 2
smiles,measurement,setting,value
CNC(=O)c1nn(C)c2c1C(C)(C)Cc1cnc(Nc3ccc(N4CCN(C)CC4)cc3)nc1-2 [MILCICLIB],Population Apoptotic (%),[1],39%
same,Population Fragmented Nuclei (%),[1],17%
same,Population Healthy Nuclei (%),[1],66%
same,Population Hoechst High Intensity Objects (%),[1],6%
same,Population Membrane Permeable-Phenotype (%),[1],25%
same,Population Mitochondria Different-Phenotype (%),[1],64%
same,Population Mitotic Cells (%),[1],60%
same,Population Normal (%),[1],93%
same,Population Pyknosed Nuclei (%),[1],15%
same,Population Tubulin-Different-Phenotype (%),[1],100%
same,Total Cell Count,[1],194
same,Population Apoptotic (%),[2],58%
same,Population Fragmented Nuclei (%),[2],18%
same,Population Healthy Nuclei (%),[2],69%
same,Population Hoechst High Intensity Objects (%),[2],18%
same,Population Membrane Permeable-Phenotype (%),[2],12%
same,Population Mitochondria Different-Phenotype (%),[2],76%
same,Population Mitotic Cells (%),[2],41%
same,Population Normal (%),[2],81%
same,Population Pyknosed Nuclei (%),[2],12%
same,Population Tubulin-Different-Phenotype (%),[2],90%
same,Total Cell Count,[2],163
same,Population Apoptotic (%),[3],60% and 50% and 62%
same,Population Fragmented Nuclei (%),[3],16% and 20% and 13%
same,Population Healthy Nuclei (%),[3],49% and 42% and 64%
same,Population Hoechst High Intensity Objects (%),[3],7% and 10% and 5%
same,Population Membrane Permeable-Phenotype (%),[3],20% and 15% and 29%
same,Population Mitochondria Different-Phenotype (%),[3],95% and 98% and 57%
same,Population Mitotic Cells (%),[3],40% and 50% and 37%
same,Population Normal (%),[3],92% and 89% and 94%
same,Population Pyknosed Nuclei (%),[3],33% and 37% and 21%
same,Population Tubulin-Different-Phenotype (%),[3],98% and 100% and 99%
same,Total Cell Count,[3],208 and 243 and 221
same,Population Apoptotic (%),[4],73% and 55%
same,Population Fragmented Nuclei (%),[4],12% and 8%
same,Population Healthy Nuclei (%),[4],54% and 68% and 62%
same,Population Membrane Permeable-Phenotype (%),[4],28% and 25% and 24%
same,Population Mitochondria Different-Phenotype (%),[4],100% and 76%
same,Population Mitotic Cells (%),[4],26% and 44%
same,Population Normal (%),[4],90% and 85% and 97%
same,Population Pyknosed Nuclei (%),[4],25% and 19% and 29%
same,Population Tubulin-Different-Phenotype (%),[4],91%
same,Total Cell Count,[4],122 and 87 and 65
same,Population Apoptotic (%),[5],85%
same,Population Fragmented Nuclei (%),[5],17%
same,Population Healthy Nuclei (%),[5],54%
same,Population Hoechst High Intensity Objects (%),[5],11%
same,Population Membrane Permeable-Phenotype (%),[5],33%
same,Population Mitochondria Different-Phenotype (%),[5],92%
same,Population Mitotic Cells (%),[5],14%
same,Population Normal (%),[5],88%
same,Population Pyknosed Nuclei (%),[5],27%
same,Population Tubulin-Different-Phenotype (%),[5],100%
same,Total Cell Count,[5],186
same,Population Apoptotic (%),[6],86%
same,Population Fragmented Nuclei (%),[6],20%
same,Population Healthy Nuclei (%),[6],60%
same,Population Hoechst High Intensity Objects (%),[6],23%
same,Population Membrane Permeable-Phenotype (%),[6],22%
same,Population Mitochondria Different-Phenotype (%),[6],83%
same,Population Mitotic Cells (%),[6],13%
same,Population Normal (%),[6],76%
same,Population Pyknosed Nuclei (%),[6],18%
same,Population Tubulin-Different-Phenotype (%),[6],87%
same,Total Cell Count,[6],160
same,Population Apoptotic (%),[7],78% and 87% and 84%
same,Population Fragmented Nuclei (%),[7],20% and 22% and 15%
same,Population Healthy Nuclei (%),[7],27% and 32% and 52%
same,Population Hoechst High Intensity Objects (%),[7],15% and 11%
same,Population Membrane Permeable-Phenotype (%),[7],40% and 25% and 36%
same,Population Mitochondria Different-Phenotype (%),[7],100% and 93%
same,Population Mitotic Cells (%),[7],21% and 12% and 15%
same,Population Normal (%),[7],84% and 88%
same,Population Pyknosed Nuclei (%),[7],51% and 45% and 32%
same,Population Tubulin-Different-Phenotype (%),[7],100% and 95% and 96%
same,Total Cell Count,[7],235 and 238 and 280
same,Population Apoptotic (%),[8],66% and 83% and 86%
same,Population Fragmented Nuclei (%),[8],9% and 14%
same,Population Healthy Nuclei (%),[8],49% and 64% and 61%
same,Population Hoechst High Intensity Objects (%),[8],12% and 13% and 18%
same,Population Membrane Permeable-Phenotype (%),[8],56% and 31% and 62%
same,Population Mitochondria Different-Phenotype (%),[8],82%
same,Population Mitotic Cells (%),[8],33% and 16% and 13%
same,Population Normal (%),[8],87% and 86% and 81%
same,Population Pyknosed Nuclei (%),[8],40% and 21% and 28%
same,Population Tubulin-Different-Phenotype (%),[8],93%
same,Total Cell Count,[8],78 and 113 and 118
same,Population Apoptotic (%),[9],86% and 85%
same,Population Fragmented Nuclei (%),[9],29% and 24%
same,Population Healthy Nuclei (%),[9],9% and 15%
same,Population Hoechst High Intensity Objects (%),[9],15% and 20%
same,Population Membrane Permeable-Phenotype (%),[9],26% and 55%
same,Population Mitochondria Different-Phenotype (%),[9],100%
same,Population Mitotic Cells (%),[9],13% and 14%
same,Population Normal (%),[9],84% and 79%
same,Population Pyknosed Nuclei (%),[9],61% and 59%
same,Population Tubulin-Different-Phenotype (%),[9],89%
same,Total Cell Count,[9],315 and 232
same,Population Apoptotic (%),[10],76% and 84%
same,Population Fragmented Nuclei (%),[10],11% and 10%
same,Population Healthy Nuclei (%),[10],38% and 52%
same,Population Hoechst High Intensity Objects (%),[10],30% and 27%
same,Population Membrane Permeable-Phenotype (%),[10],87% and 71%
same,Population Mitochondria Different-Phenotype (%),[10],97%
same,Population Mitotic Cells (%),[10],23% and 15%
same,Population Normal (%),[10],70% and 72%
same,Population Pyknosed Nuclei (%),[10],50% and 37%
same,Population Tubulin-Different-Phenotype (%),[10],100% and 95%
same,Total Cell Count,[10],118 and 104
CC(=O)O[C@H]1C(=O)[C@@]2(C)[C@H]([C@H](OC(=O)c3ccccc3)[C@]3(O)C[C@H](OC(=O)[C@H](O)[C@@H](NC(=O)c4ccccc4)c4ccccc4)C(C)=C1C3(C)C)[C@]1(OC(C)=O)CO[C@@H]1C[C@@H]2O [PACLITAXEL],Population Fragmented Nuclei (%),[1],6% and 4%
same,Population Healthy Nuclei (%),[1],86% and 92%
same,Population Hoechst High Intensity Objects (%),[1],3% and 2%
same,Population Membrane Permeable-Phenotype (%),[1],15% and 11%
same,Population Mitochondria Different-Phenotype (%),[1],21% and 22%
same,Population Mitotic Cells (%),[1],33% and 80%
same,Population Normal (%),[1],96% and 97%
same,Population Pyknosed Nuclei (%),[1],7% and 3%
same,Population Tubulin-Different-Phenotype (%),[1],32% and 25%
same,Population Apoptotic (%),[2],6% and 8%
same,Population Fragmented Nuclei (%),[2],7%
same,Population Healthy Nuclei (%),[2],81% and 84%
same,Population Hoechst High Intensity Objects (%),[2],10% and 11%
same,Population Membrane Permeable-Phenotype (%),[2],14% and 7%
same,Population Mitochondria Different-Phenotype (%),[2],24% and 30%
same,Population Mitotic Cells (%),[2],93% and 91%
same,Population Normal (%),[2],90% and 88%
same,Population Pyknosed Nuclei (%),[2],10% and 8%
same,Population Tubulin-Different-Phenotype (%),[2],33%
same,Population Apoptotic (%),[3],30% and 77% and 26%
same,Population Fragmented Nuclei (%),[3],3% and 5% and 4% and 2%
same,Population Healthy Nuclei (%),[3],91% and 89%
same,Population Hoechst High Intensity Objects (%),[3],3% [middle of 4 runs]
same,Population Membrane Permeable-Phenotype (%),[3],11% and 7%
same,Population Mitochondria Different-Phenotype (%),[3],19% and 25%
same,Population Normal (%),[3],96% and 95% and 99% and 98%
same,Population Pyknosed Nuclei (%),[3],5%
same,Population Tubulin-Different-Phenotype (%),[3],41% and 30% and 39%
same,Population Fragmented Nuclei (%),[4],10% and 6%
same,Population Healthy Nuclei (%),[4],81% and 88% and 83% and 87%
same,Population Hoechst High Intensity Objects (%),[4],12% and 9% and 11%
same,Population Membrane Permeable-Phenotype (%),[4],12% and 9% and 8% and 6%
same,Population Mitochondria Different-Phenotype (%),[4],28% and 20% and 33%
same,Population Mitotic Cells (%),[4],77% [middle of 4 runs]
same,Population Normal (%),[4],87% and 90% and 88%
same,Population Pyknosed Nuclei (%),[4],8% and 6% and 2%
same,Population Tubulin-Different-Phenotype (%),[4],28% and 26% and 31%
same,Population Fragmented Nuclei (%),[5],4%
same,Population Healthy Nuclei (%),[5],93% and 90%
same,Population Hoechst High Intensity Objects (%),[5],1% and 3%
same,Population Membrane Permeable-Phenotype (%),[5],10% and 3%
same,Population Mitochondria Different-Phenotype (%),[5],19% and 15%
same,Population Mitotic Cells (%),[5],40% and 83%
same,Population Normal (%),[5],98% and 96%
same,Population Pyknosed Nuclei (%),[5],2% and 5%
same,Population Tubulin-Different-Phenotype (%),[5],35%
same,Population Apoptotic (%),[6],38% and 33%
same,Population Fragmented Nuclei (%),[6],5%
same,Population Healthy Nuclei (%),[6],87% and 91%
same,Population Hoechst High Intensity Objects (%),[6],6% and 7%
same,Population Membrane Permeable-Phenotype (%),[6],12% and 9%
same,Population Mitochondria Different-Phenotype (%),[6],23% and 26%
same,Population Mitotic Cells (%),[6],61% and 66%
same,Population Normal (%),[6],93% and 92%
same,Population Pyknosed Nuclei (%),[6],6% and 4%
same,Population Tubulin-Different-Phenotype (%),[6],37% and 33%
same,Population Apoptotic (%),[7],37% and 21%
same,Population Fragmented Nuclei (%),[7],3% and 2%
same,Population Healthy Nuclei (%),[7],94% and 91% and 93%
same,Population Hoechst High Intensity Objects (%),[7],2% and 1%
same,Population Membrane Permeable-Phenotype (%),[7],6% and 4%
same,Population Mitochondria Different-Phenotype (%),[7],26% and 17% and 29%
same,Population Mitotic Cells (%),[7],62% and 78%
same,Population Normal (%),[7],97% and 98%
same,Population Pyknosed Nuclei (%),[7],2% and 4% and 5%
same,Population Tubulin-Different-Phenotype (%),[7],50% and 38% and 34% and 37%
same,Population Apoptotic (%),[8],50% [middle of 4 runs]
same,Population Fragmented Nuclei (%),[8],10% and 5% and 7%
same,Population Healthy Nuclei (%),[8],81% and 86% and 85%
same,Population Hoechst High Intensity Objects (%),[8],5% and 3% and 4% and 9%
same,Population Mitochondria Different-Phenotype (%),[8],32% [middle of 4 runs]
same,Population Mitotic Cells (%),[8],45% and 66% and 50% and 64%
same,Population Normal (%),[8],94% and 96% and 95% and 90%
same,Population Pyknosed Nuclei (%),[8],8% and 3% and 6%
same,Population Tubulin-Different-Phenotype (%),[8],31% and 26% and 27%
